S1P1 ag pot: S1P1 (human) agonism or agonism potentiation | P21453 | S1P1 CRE-bla cells, forskolin, beta-lactamase FRET, potentiator mode; S1P1 agonist co-added at EC20, 2 nM; 100% = saturating reference agonist, 0% = basal | activation, % at 9.5 µM | actives 0.57% (n = 56,000) | AID 449;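 active = activation above a cutoff set at the mean activation of all tested compounds plus 3 SD, cut at about 54% in these data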;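 note: forskolin at 4 µM as EC80 and the EC20 agonist is SEW2871; 100% = SEW2871 at its EC100 plus forskolin at EC80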
S1P3 ag: agonists of human S1P3 receptor. Q99500. S1P3 NFAT-BLA reporter cells, agonism, FRET ratio; relative to 1 µM S1P, basal subtracted. activation, % at 4.5 µM. actives 0.1% (n = 60,000);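 active = activation above the screen-wide mean plus 3 SD, cut at about 4.5% in these data, passing the limit was not always enough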
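Measure – % activation relative to 1 µM S1P (100%), per plate · System – stable CHO line with human S1P3, Gα16, NFAT-BLA reporter · Timing – cells plated overnight, compound 4 h 37 °C, substrate 2 h RT · Technique – fluorescent BLA substrate, ex 405 nm, em 460/535 nm ratio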
D1 allo mod: allosteric modulators of human D1 dopamine receptor; P21728; HEK293 D1, CRE-luciferase, dopamine EC30 potentiation; actives deviate in either direction; B-score at 10 µM; actives 5.9% (n = 58,000); AID 641;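 active = luminescence count or its row- and column-corrected plate score outside the 99.7% band of the plate's sample wells, on either side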
M1 antag: antagonists of rat M1 muscarinic receptor | P08482 | B-score at 10 µM | actives 3.4% (n = 64,000) | CHO-M1 cells, Fluo-4 calcium, ACh EC80 antagonist mode; hits give low values | AID 628;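 active = calcium fluorescence response, raw or row-and-column corrected B-score, differing from the plate sample mean either way at a set confidence level, mostly lower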
Target sequence (P08482 whole entry, looked up): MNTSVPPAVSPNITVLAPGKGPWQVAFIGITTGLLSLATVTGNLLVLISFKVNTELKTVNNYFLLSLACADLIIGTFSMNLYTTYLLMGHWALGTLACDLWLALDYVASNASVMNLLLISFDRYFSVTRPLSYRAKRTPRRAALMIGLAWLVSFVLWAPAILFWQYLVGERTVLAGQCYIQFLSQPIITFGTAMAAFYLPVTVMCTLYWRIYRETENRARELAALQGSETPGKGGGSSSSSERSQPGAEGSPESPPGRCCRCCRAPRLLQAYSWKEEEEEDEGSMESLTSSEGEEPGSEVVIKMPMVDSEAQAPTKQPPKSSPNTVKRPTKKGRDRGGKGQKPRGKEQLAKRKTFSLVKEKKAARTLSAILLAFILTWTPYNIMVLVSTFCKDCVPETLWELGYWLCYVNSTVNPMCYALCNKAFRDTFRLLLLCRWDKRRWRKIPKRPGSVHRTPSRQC
M1 agonist: agonists of M1 muscarinic receptor; CHO-M1 cells, Fluo-4 calcium fluorescence, agonist mode; hits give high values; B-score at 10 µM; AID 626; actives 3% (n = 64,000);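 active = fluorescence rise, raw or as B-score row- and column-corrected plate score, outside the 99.7% band of its plate's samples, either direction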
Active calls of the source: *. This is a sample that favours compounds with a hit; in the whole collection about 11% have one here.

CCOC(=O)c1ccc2[nH]c(C)c(CCC(C)=O)c(=O)c2c1 was read as S1P1 ag pot 7, S1P3 ag 0, D1 allo mod -0.2, M1 antag 0.45 and M1 agonist 0.72.
Screening FC(F)(F)C(Oc1nc(NC2CCCCC2)nc(N2CCOCC2)n1)C(F)(F)F returned S1P1 ag pot -34, S1P3 ag 1, D1 allo mod 0.58, M1 antag -0.2 and M1 agonist -0.75.
For COc1cc(N2CCCC2)c(OC)cc1/C=c1/sc2nc3ccccc3n2c1=O the results were S1P1 ag pot -9, S1P3 ag -4, D1 allo mod 0.13, M1 antag 0.27 and M1 agonist 13*.
Screening O=C(NCc1ccco1)C(c1cccnc1)N(C(=O)Cn1nnc2ccccc21)c1ccc(F)cc1 (centres undefined) returned S1P1 ag pot -12, S1P3 ag -2, D1 allo mod 0.061, M1 antag -0.32 and M1 agonist 0.79.
For CCn1c2ccccc2c2nnc(SCc3cc(=O)n4ccsc4n3)nc21 the results were D1 allo mod 12*, M1 antag 0.16 and M1 agonist -0.54.
Screening CCN(CC)S(=O)(=O)c1ccc2c(c1)nc(SCC(=O)NC1CC1)n2-c1ccccc1OC returned S1P1 ag pot 10, S1P3 ag 0, D1 allo mod 0.094, M1 antag -0.057 and M1 agonist -0.22.
CCn1c(SCC(=O)c2ccc(CNC(C)=O)o2)nnc1-c1cccs1 was read as S1P1 ag pot 11, S1P3 ag -1, D1 allo mod -0.054, M1 antag 2* and M1 agonist 0.086.
Screening O=C1c2ccccc2C(=O)N1CCCOc1ccccc1 returned S1P1 ag pot 2, S1P3 ag -1, M1 antag -0.098 and M1 agonist -0.014.
Screening Cc1cc(O)c(-c2cc(C(=O)NCc3ccc4c(c3)OCO4)[nH]n2)cc1C returned S1P1 ag pot -12, S1P3 ag 0, D1 allo mod -0.21, M1 antag -0.081 and M1 agonist 1.4.
Screening CCOc1ccc(C(=O)Nc2c(C(N)=O)oc3ccccc23)cc1 returned S1P1 ag pot 54*, S1P3 ag 0, D1 allo mod -0.16, M1 antag -0.52 and M1 agonist 1.2.
Screening CCCCCn1c(=O)[nH]c2cc(C(=O)NCCCN3CCC(C)CC3)ccc2c1=O returned D1 allo mod -2.2, M1 antag -1.4 and M1 agonist -0.27.
`O=C(Nc1ccc(CN2CCOCC2)cc1)c1cc2ccccc2oc1=O` gave D1 allo mod -5.6*, M1 antag -0.91 and M1 agonist -0.88.
O=C(Nc1nsc(-c2ccccc2)n1)c1cccs1 was read as S1P1 ag pot -5, S1P3 ag 1, D1 allo mod -4.4*, M1 antag 1.3 and M1 agonist 0.069.
COc1cc(NC(=O)Nc2cccc(Cl)c2)c(OC)cc1NC(=O)CN1CCCCC1 was read as S1P1 ag pot 17, S1P3 ag -2, D1 allo mod -4*, M1 antag -0.067 and M1 agonist 0.21.
Screening Cc1nc(Nc2ccncc2)c2oc3ccccc3c2n1 returned D1 allo mod 1.1, M1 antag -2.9* and M1 agonist 22*.
`O=C(CN1CCC(n2nnc3cc(F)ccc32)CC1)Nc1ccccc1N1CCOCC1` gave S1P1 ag pot 1, S1P3 ag 0, D1 allo mod -3.1*, M1 antag -0.067 and M1 agonist 0.35.
Screening CC(C)C1(C)C(=O)N=C2c3ccccc3C(=O)N21 (centres undefined) returned S1P1 ag pot 16, S1P3 ag -1, D1 allo mod -0.096, M1 antag -0.12 and M1 agonist -0.053.
COc1ccc2nc(NCCCNC(=O)c3cc(OC)c(OC)c(OC)c3)c(C#N)cc2c1 was read as S1P1 ag pot -11, S1P3 ag -1, D1 allo mod 0.094, M1 antag -0.79 and M1 agonist 15*.
For O=C(O)C1C2C=CC(C2)C1C(=O)NCc1ccccn1 (centres undefined) the results were D1 allo mod -0.66, M1 antag 2.7* and M1 agonist 0.7.
Screening COc1cccc(-c2cc(C(=O)Nc3ccccc3SC)no2)c1 returned S1P1 ag pot 89*, S1P3 ag -1, D1 allo mod -0.47, M1 antag 0.52 and M1 agonist 1.
O=C(NCc1ccco1)c1cnn2c(C(F)(F)F)cc(-c3cccs3)nc12 was read as S1P1 ag pot -23, S1P3 ag 0, D1 allo mod 0.075, M1 antag -0.76 and M1 agonist 0.82.
O=C(CSc1nnc(C2COc3ccccc3O2)o1)N1CCOCC1 (centres undefined) was read as S1P1 ag pot -4, S1P3 ag 0 and D1 allo mod -0.77.
For Nc1ccc(CCc2nc3ccccc3o2)cc1 the results were S1P1 ag pot 1, S1P3 ag 0, D1 allo mod -3.6*, M1 antag -0.81 and M1 agonist -0.42.
For COc1cc2c(cc1OC)CN(Cc1cccs1)CC2 the results were S1P1 ag pot -19, S1P3 ag 0 and D1 allo mod -4.6.
Screening COc1ccc(-c2cn3c(C)c(C(=O)N4CCc5ccccc5C4)sc3n2)cc1 returned S1P1 ag pot 14, S1P3 ag -1, M1 antag 0.0014 and M1 agonist 4.7*.
`O=C(CSc1nnc(-c2ccc(S(=O)(=O)N3CCCC3)cc2)o1)NCc1ccco1` gave S1P1 ag pot 7, S1P3 ag -1, D1 allo mod -0.53, M1 antag -0.51 and M1 agonist -0.13.
CC(C)Cc1nc2oc3c(NCc4cccnc4)ncnc3c2c2c1CCC2 was read as S1P1 ag pot -59, S1P3 ag 0, D1 allo mod 4.8*, M1 antag -0.18 and M1 agonist 0.51.
For COc1ccccc1NC(=O)C(C)NS(=O)(=O)c1ccc(Cl)cc1 (centres undefined) the results were S1P1 ag pot 7, S1P3 ag -1, D1 allo mod 0.56, M1 antag 1.6 and M1 agonist 0.46.
Screening O=c1cc(-c2ccccc2)[nH]c2nc3ccccc3n12 returned S1P1 ag pot 12, S1P3 ag 1, D1 allo mod -6.5*, M1 antag 0.3 and M1 agonist 0.45.
`COC(=O)CN(C#N)c1nc(SC)nc(N(C)C)n1` gave S1P1 ag pot 2, S1P3 ag -1, D1 allo mod -0.26, M1 antag 1.6 and M1 agonist -0.72.
For CC(C)(C)c1[nH]nc2c1C(Cc1ccccc1)C(C#N)=C(N)O2 (centres undefined) the results were S1P1 ag pot -15, S1P3 ag -1, D1 allo mod -0.58, M1 antag 0.76 and M1 agonist -0.21.
For CCCc1cc(C(N)=O)c(NC(C)=O)s1 the results were S1P1 ag pot 12, S1P3 ag -1, M1 antag 0.036 and M1 agonist -0.09.

Screening data as filed in PubChem.
